Data set [1] concerns the target T1, P2X purinoceptor 7 (Homo sapiens, UniProt Q99572).
T1 sequence (Q99572 whole entry): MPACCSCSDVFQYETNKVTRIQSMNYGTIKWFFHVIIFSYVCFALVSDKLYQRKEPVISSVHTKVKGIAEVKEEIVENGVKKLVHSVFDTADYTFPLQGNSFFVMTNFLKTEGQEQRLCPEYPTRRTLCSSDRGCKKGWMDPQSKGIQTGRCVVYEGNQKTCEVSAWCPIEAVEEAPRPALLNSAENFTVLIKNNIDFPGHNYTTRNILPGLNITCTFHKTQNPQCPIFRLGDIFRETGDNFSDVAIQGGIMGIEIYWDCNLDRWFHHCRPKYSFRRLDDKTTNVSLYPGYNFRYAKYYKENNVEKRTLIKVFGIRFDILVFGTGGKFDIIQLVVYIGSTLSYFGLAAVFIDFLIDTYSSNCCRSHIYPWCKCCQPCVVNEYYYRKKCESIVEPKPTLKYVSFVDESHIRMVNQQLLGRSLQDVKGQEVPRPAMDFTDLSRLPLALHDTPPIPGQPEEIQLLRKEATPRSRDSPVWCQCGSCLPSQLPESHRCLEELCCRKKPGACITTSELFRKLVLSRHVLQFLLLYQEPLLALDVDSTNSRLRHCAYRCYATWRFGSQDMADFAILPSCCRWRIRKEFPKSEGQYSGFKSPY
The experiment in a line: Antagonist activity at recombinant human P2X7 receptor expressed in HEK293 cells assessed as inhibition of BzATP-induced intracellular ethidium bromide uptake after 2 hrs by fluorescence assay. It is filed as cell-based. Summed up:
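Human HEK293 cells stably expressing recombinant human P2X7; ethidium accumulation stimulated by BzATP was measured.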

Data set [2] concerns the target T1, P2X purinoceptor 7. Nature of the data set: Antagonist activity at P2X7 receptor in LPS/IFN-gamma-differentiated human THP1 cells assessed as inhibition of BzATP-induced IL-1beta release preincubated for 30 mins followed by BzATP induction measured after 30 mins by ELISA. It is filed as cell-based, THP-1. Summed up: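 Human THP-1 monocytes, LPS-primed, stimulated with BzATP; IL-1β release measured by ELISA. Active compounds were screened at 1 µM, and full concentration-response curves were run to obtain IC50.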

Data set [3] has as its target T2, P2X purinoceptor 7 (Mus musculus, UniProt Q9Z1M0).
T2 sequence (Q9Z1M0 whole entry): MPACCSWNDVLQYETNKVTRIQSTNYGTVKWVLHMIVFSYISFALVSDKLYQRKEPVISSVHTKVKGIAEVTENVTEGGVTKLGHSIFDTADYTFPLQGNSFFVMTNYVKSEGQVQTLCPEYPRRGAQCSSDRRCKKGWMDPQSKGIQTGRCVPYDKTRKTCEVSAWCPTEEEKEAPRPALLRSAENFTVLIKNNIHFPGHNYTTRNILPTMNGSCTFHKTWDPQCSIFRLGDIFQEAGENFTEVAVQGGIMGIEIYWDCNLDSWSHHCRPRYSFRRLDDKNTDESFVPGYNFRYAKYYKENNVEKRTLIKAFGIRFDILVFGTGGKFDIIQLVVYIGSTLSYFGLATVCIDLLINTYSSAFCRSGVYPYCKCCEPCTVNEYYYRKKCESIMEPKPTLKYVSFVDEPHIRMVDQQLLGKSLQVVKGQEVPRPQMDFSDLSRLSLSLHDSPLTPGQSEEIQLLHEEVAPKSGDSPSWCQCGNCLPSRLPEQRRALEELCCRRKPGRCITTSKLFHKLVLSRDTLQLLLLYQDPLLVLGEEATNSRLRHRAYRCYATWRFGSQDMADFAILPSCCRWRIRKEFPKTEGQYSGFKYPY
Nature of the data set: Antagonist activity at P2X7 receptor in LPS-primed mouse J774.A1 cells assessed as inhibition of ATP-induced IL-1beta release after 30 mins by ELISA. It is filed as cell-based. The method, boiled down: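 J774.A1 mouse cells stimulated with 5 mM ATP; IL-1β release measured, with IC50 taken from concentration-response data.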

Data set [4] in a line: AUClast in rat at 10 mg/kg, ip. It is filed as ADME, organism-based. The arrangement: time 0 - last, dose 10 mg/kg, route intraperitoneal. The following applies: plasma. Summed up:
(§1)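 Rats were dosed with the test agent intraperitoneally or by intravenous injection. Drug levels were followed in plasma over time after dosing. Intravenous and intraperitoneal exposures were compared to give absolute bioavailability.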

Data set [5] is described as follows: Cmax in rat at 10 mg/kg, ip. It counts as ADME, organism-based. Further details: dose 10 mg/kg, route intraperitoneal. The following applies: in vivo. The method, boiled down:
(§2)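 Rats dosed 10 mg/kg intraperitoneally; plasma concentrations were measured, and absolute bioavailability was calculated relative to intravenous dosing.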

Data set [6] can be described thus: Half life in rat at 10 mg/kg, ip. It counts as ADME, organism-based. The settings on record: in vivo. Further details: dose 10 mg/kg, route intraperitoneal.
A short description of data set [7]: Bioavailability in rat at 10 mg/kg, ip. It counts as ADME, organism-based. The following applies: in vivo. Summed up: as §2
The nature of data set [8]: AUClast in rat at 20 mg/kg, iv. The settings on record: plasma. The arrangement: time 0 - last, dose 20 mg/kg, route intravenous. It counts as ADME, organism-based. Summed up:
as §1

The nature of data set [9]: Terminal half life in rat at 20 mg/kg, iv. The arrangement: dose 20 mg/kg, route intravenous. The settings on record: in vivo, read-out: beta t1/2. It counts as ADME, organism-based. The method, boiled down: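 Rats dosed intravenously; mean terminal half-life was derived from the plasma concentration decline.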
The target of data set [10] is T3, P2X purinoceptor 7 (Homo sapiens) (UniProt Q99572).
T3 sequence (whole entry): T1 sequence (Q99572 whole entry)
Nature of the data set: Antagonist activity at recombinant human P2X7 receptor expressed in HEK293 cells assessed as inhibition of BzATP-induced intracellular ethidium bromide uptake at 10 uM after 2 hrs by fluorescence assay. It is filed as cell-based.

In data set [11] the target is T1, P2X purinoceptor 7. The experiment in a line: Antagonist activity at human P2X7 receptor.
Data set [12] has as its target T3, P2X purinoceptor 7 (Homo sapiens). The experiment in a line: Antagonist activity at P2X7 receptor in LPS/IFN-gamma-differentiated human THP1 cells assessed as inhibition of BzATP-induced IL-1beta release at 1 uM preincubated for 30 mins followed by BzATP induction measured after 30 mins by ELISA relative to control. It counts as cell-based. The settings on record: THP-1. Summed up:
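LPS-primed THP-1 human monocytes were stimulated with BzATP, and IL-1β release was measured by ELISA. Test compound was given at a single concentration of 1 µM, and results are expressed as percent inhibition of BzATP-induced IL-1β release.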
In general terms: In an ELISA, binding on a coated surface is turned into a signal by an enzyme label.

For data set [13], the target named is T4, P2X purinoceptor 7 (Rattus norvegicus) (UniProt Q64663).
T4 sequence (whole entry): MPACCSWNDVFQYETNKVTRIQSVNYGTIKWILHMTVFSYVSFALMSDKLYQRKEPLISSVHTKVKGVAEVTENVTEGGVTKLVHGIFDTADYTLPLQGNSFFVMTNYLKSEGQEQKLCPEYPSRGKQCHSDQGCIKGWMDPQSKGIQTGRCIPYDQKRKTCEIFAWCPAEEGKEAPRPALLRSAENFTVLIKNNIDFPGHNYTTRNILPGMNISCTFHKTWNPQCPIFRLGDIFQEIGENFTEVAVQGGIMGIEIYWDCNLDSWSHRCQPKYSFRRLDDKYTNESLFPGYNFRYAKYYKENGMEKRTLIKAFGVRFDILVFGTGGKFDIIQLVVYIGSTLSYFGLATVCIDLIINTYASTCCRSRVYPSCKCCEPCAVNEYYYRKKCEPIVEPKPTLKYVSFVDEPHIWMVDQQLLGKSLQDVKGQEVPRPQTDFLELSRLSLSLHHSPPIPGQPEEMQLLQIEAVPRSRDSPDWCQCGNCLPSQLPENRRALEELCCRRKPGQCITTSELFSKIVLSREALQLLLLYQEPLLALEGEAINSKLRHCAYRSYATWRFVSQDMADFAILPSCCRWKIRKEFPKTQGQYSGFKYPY
The experiment in a line: Antagonist activity at P2X7 receptor in neuropathic rat dorsal horn assessed as inhibition of long term potentiation-induced neropathic pain at 20 uM relative to control. The settings on record: Dorsal horn of spinal cord. Summed up: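 Ex vivo spinal cord preparation: LTP-induced pain signalling recorded in the dorsal horn of neuropathic rats. Pregabalin served as the positive control.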

Molecules are shown by their SMILES. Activity calls are given as the source filed them. The calls are words filed in the database; no cut-off is given here.

On to `O=C1NC(=O)N(C2CCN(C(=O)c3ccc(Cl)c(C(F)(F)F)c3)CC2)C1Cc1ccc(OS(=O)(=O)c2cccc3cnccc23)cc1` (racemic), for which the IC50 (as a rule, the concentration that gives 50% inhibition) in data set [1] came out at 70 nM; in data set [2], 50 nM; in [3] it was 11800 nM. Moreover, the figures for the AUC(0-t) in data set [4] and in data set [8] were 1520 ng·h/mL and 3530 ng·h/mL, respectively. Moreover, in data set [5], the peak level (Cmax) was 400 ng/mL. Besides, the half-life came out at 2.15 h in [6] and 1.29 h in [9]. Besides, in data set [7], the bioavailability (commonly dose-corrected exposure relative to a reference, in per cent) turned out to be 86%.

`O=C1NC(=O)N(C2CCNCC2)C1Cc1ccc(OS(=O)(=O)c2cccc3cnccc23)cc1` (racemic): the inhibition (usually the drop in the measured response relative to a control, in per cent) in [10] is “inactive”.

In turn, `O=C(N[C@@H](Cc1ccc(OS(=O)(=O)c2ccc([N+](=O)[O-])cc2)cc1)C(=O)N1CCN(C(=O)c2ccccc2)CC1)OCc1ccccc1` displayed a half-maximal inhibitory concentration (IC50) in [11] of 34 nM.

As to `O=C1NC(=O)N(CC2CCNCC2)C1Cc1ccc(OS(=O)(=O)c2cccc3cnccc23)cc1` (racemic), the inhibition entry in data set [10] is “inactive”.

For `O=C1NC(=O)N(C2CCN(C(=O)c3ccc(Cl)c(C(F)(F)F)c3)CC2)C1c1ccc(OS(=O)(=O)c2cccc3cnccc23)cc1` (racemic), the inhibition in [10] is 30%.

`O=C([C@@H]1Cc2ccc(OS(=O)(=O)c3cccc4cnccc34)cc2CN1S(=O)(=O)c1cccc2cnccc12)N1CCN(c2ccccc2)CC1` displayed a half-inhibitory concentration (IC50) in [11] of less than 1000 nM.

Turning to `CC(C)(C)OC(=O)N1CCN(C(=O)[C@H](Cc2ccc(OS(=O)(=O)c3cccc4cnccc34)cc2)NS(=O)(=O)c2cccc3cnccc23)CC1`, 41 nM corresponded to half-maximal inhibition in [11] (IC50).

For `O=C1NC(=O)N(C2CCN(C(=O)C34CC5CC(CC3C5)C4)CC2)C1Cc1ccc(OS(=O)(=O)c2cccc3cnccc23)cc1` (racemic), the half-maximal inhibitory concentration (IC50) in [1] was found to be 69 nM; in data set [2], 49 nM. In data set [12], the inhibition is greater than 95%.

As to `O=C1NC(=O)N(C2CCN(C(=O)C34CC5CC(CC(C5)C3)C4)CC2)C1c1ccc(OS(=O)(=O)c2cccc3cnccc23)cc1` (racemic), in [10], the inhibition came out at 48%.

Regarding `O=C1NC(=O)N(C2CCN(C(=O)CC34CC5CC(CC(C5)C3)C4)CC2)C1Cc1ccc(OS(=O)(=O)c2cccc3cnccc23)cc1` (racemic), the values for the half-inhibitory concentration (IC50) in [1] and in data set [2] were 84 nM and 15 nM, respectively. For the same molecule, in data set [12], the inhibition was greater than 95%.

On to `O=C1NC(=O)N(C2CCN(C(=O)CC34CC5CC(CC(C5)C3)C4)CC2)C1c1ccc(OS(=O)(=O)c2cccc3cnccc23)cc1` (racemic), for which the inhibition in data set [10] was 46%.

Turning to `O=C1NC(=O)[C@H](Cc2ccc(OS(=O)(=O)c3cccc4cnccc34)cc2)N1`, the inhibition result in data set [10] is “inactive”.

For the molecule `CC(C)C[C@H](CN)CC(=O)O`, the inhibition in data set [13] was 31%.

Consider `O=C(NCC12CC3CC(CC(C3)C1)C2)c1cc(CCCNCCCO)ccc1Cl`, for which the concentration for half-maximal inhibition (IC50) in data set [3] was greater than 60000 nM.
